These results are taken from ChEMBL document CHEMBL1159084, “Synthesis and structure-activity relationship of 1,2,4-triazole-containing diarylpyrazolyl carboxamide as CB1 cannabinoid receptor-ligand” (Bioorg Med Chem, 2010).

The target in one experiment is Cannabinoid receptor 2 (Homo sapiens, UniProt P34972). Description: Displacement of [3H]WIN-55212-2 from human recombinant CB2 receptor expressed in CHO-K1 cell membrane. Type of experiment: cell membranes. The essentials: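 CB2 membranes were from CHO K-1 cells transfected with human CB2, prepared in TME buffer (pH 7.4) and incubated with 3 nM [3H]WIN55,212-2 in TME plus 0.5% fatty-acid-free BSA for 1 h at 30 °C. Bound label was filtered on PEI-soaked GF/B, washed with ice-cold buffer containing 0.1% BSA, and counted by scintillation. IC50 values are from single determinations.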
Sequence of Cannabinoid receptor 2 (P34972 whole entry): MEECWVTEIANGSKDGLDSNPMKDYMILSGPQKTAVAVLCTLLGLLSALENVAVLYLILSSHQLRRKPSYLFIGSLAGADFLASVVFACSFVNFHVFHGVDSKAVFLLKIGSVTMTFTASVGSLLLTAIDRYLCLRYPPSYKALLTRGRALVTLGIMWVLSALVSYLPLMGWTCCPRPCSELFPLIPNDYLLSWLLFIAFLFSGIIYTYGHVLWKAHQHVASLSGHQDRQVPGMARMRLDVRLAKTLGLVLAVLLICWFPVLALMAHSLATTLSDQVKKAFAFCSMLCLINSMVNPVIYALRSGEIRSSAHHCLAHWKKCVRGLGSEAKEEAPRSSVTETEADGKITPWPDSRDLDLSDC
A general note: In a radioligand displacement assay an active substance lowers the binding of a labelled ligand.

Experiment [1] in a line: Selectivity for Sprague-Dawley rat CB1 receptor over human recombinant CB2 receptor. The essentials: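 Selectivity is the ratio of the hCB2 IC50 to the rCB1 IC50. The hCB2 IC50 came from CHO-K1 membrane displacement of [3H]WIN55,212-2, and the rCB1 IC50 from rat cerebellar membrane binding. Both binding assays ran 1 h at 30 °C with filtration and scintillation counting.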

In experiment [2] the target is Cannabinoid receptor 1 (Homo sapiens, UniProt P21554). Description: Inverse agonist activity at human recombinant CB1 receptor expressed in CHO cells by luciferase reporter gene assay. Type of experiment: functional, cell-based. In general terms: Reporter assays use an easily measured gene product as a stand-in for the process of interest.
Sequence of Cannabinoid receptor 1 (Homo sapiens, UniProt P21554) (P21554 whole entry): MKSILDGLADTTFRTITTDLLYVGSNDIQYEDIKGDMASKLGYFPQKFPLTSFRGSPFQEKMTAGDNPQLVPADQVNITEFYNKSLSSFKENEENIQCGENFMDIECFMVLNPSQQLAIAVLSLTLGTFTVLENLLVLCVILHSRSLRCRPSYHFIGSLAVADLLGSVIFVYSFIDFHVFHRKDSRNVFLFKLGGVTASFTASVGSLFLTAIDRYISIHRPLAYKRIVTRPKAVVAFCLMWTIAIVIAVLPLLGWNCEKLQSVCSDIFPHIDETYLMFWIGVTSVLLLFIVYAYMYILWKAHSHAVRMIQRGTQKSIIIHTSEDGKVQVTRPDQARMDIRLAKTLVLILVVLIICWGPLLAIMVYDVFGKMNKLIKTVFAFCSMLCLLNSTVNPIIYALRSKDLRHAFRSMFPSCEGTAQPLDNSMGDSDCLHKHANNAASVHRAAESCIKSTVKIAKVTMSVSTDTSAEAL
Experiment [3] deals with Cannabinoid receptor 1 (Rattus norvegicus, UniProt P20272). Description: Displacement of [3H]CP-55940 from CB1 receptor in Sprague-Dawley rat cerebellar membrane. On the set-up: species or system Cerebellum. The method in brief: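 Membranes came from cerebella of male Sprague Dawley rats (200–300 g), homogenized in TME buffer (50 mM Tris–HCl, 1 mM EDTA, 3 mM MgCl2, pH 7.4) and spun at 48,000g for 30 min at 4 °C. They were incubated 1 h at 30 °C in TME with 0.5% fatty-acid-free BSA, then filtered on PEI-soaked GF/B, washed and counted by scintillation. IC50 values are from single determinations.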
Sequence of Cannabinoid receptor 1 (Rattus norvegicus, UniProt P20272) (P20272 whole entry): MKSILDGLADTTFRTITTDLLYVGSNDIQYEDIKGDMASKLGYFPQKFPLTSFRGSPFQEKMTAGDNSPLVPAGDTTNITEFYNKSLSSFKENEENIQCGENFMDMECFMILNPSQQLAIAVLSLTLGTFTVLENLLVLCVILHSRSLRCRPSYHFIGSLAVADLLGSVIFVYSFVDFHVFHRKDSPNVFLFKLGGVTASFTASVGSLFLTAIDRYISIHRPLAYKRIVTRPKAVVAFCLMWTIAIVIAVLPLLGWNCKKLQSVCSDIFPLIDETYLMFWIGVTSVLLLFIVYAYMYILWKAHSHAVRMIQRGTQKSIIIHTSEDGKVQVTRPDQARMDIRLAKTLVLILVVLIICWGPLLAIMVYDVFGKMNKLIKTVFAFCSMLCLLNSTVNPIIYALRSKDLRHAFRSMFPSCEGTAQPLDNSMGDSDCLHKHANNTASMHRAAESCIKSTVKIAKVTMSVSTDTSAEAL

As for `CC(NC(=O)c1nn(-c2ccc(Cl)cc2Cl)c(-c2ccc(Br)cc2)c1Cn1cncn1)c1ccc(Br)cc1` (centres undefined), the 50% inhibitory concentration (IC50) (commonly the concentration at which inhibition is half-maximal) at Cannabinoid receptor 2 was determined as 6480 nM; on Cannabinoid receptor 1 [2], 28.2 nM; on Cannabinoid receptor 1 [3], 1.4 nM. Besides, the Ratio IC50 in experiment [1] was found to be 4630.

In the case of `O=C(NC1(c2ccccc2)CC1)c1nn(-c2ccccc2Cl)c(-c2ccc(Br)cc2)c1Cn1cncn1`, the 50% inhibitory concentration (IC50) is 3200 nM at Cannabinoid receptor 2 and 1.98 nM on Cannabinoid receptor 1 [3]. Moreover, in experiment [1], the Ratio IC50 was 1620.

Turning to `O=C(c1nn(-c2ccccc2Cl)c(-c2ccc(Br)cc2)c1Cn1cncn1)N1CCN(c2cccc(Cl)c2Cl)CC1`, the IC50 on Cannabinoid receptor 2 is 582 nM; on Cannabinoid receptor 1 [3], 2.22 nM. In addition, in experiment [1], the Ratio IC50 amounted to 262.

For `CC(NC(=O)c1nn(-c2ccccc2Cl)c(-c2ccc(Br)cc2)c1Cn1cncn1)c1ccc(Br)cc1` (centres undefined), the figures for the concentration for half-maximal inhibition (IC50) at Cannabinoid receptor 2, on Cannabinoid receptor 1 [2] and at Cannabinoid receptor 1 [3] were 1790 nM, 2.51 nM and 1.1 nM, respectively. For the same compound, the Ratio IC50 in experiment [1] came out at 1630.

Take `CC(NC(=O)c1nn(-c2ccccc2Cl)c(-c2ccc(Cl)cc2)c1Cn1cncn1)c1ccc(Br)cc1` (centres undefined): the half-maximal inhibitory concentration (IC50) at Cannabinoid receptor 2 was determined as 3510 nM; on Cannabinoid receptor 1 [3] it was 1.8 nM. Also, the Ratio IC50 in experiment [1] is 1950.

Take `O=C(NC1(c2ccc(Cl)cc2)CC1)c1nn(-c2ccccc2Cl)c(-c2ccc(Br)cc2)c1Cn1cncn1`: the concentration for half-maximal inhibition (IC50) was 2570 nM at Cannabinoid receptor 2 and 1.7 nM on Cannabinoid receptor 1 [3]. In experiment [1], the Ratio IC50 was 1510.

On to `CC(NC(=O)c1nn(-c2ccccc2Cl)c(-c2ccc(Cl)cc2)c1Cn1cncn1)c1ccc(Cl)cc1Cl` (centres undefined), for which the IC50 at Cannabinoid receptor 2 worked out at 3330 nM; at Cannabinoid receptor 1 [3] it was 2 nM. Further, in experiment [1], the Ratio IC50 stood at 1660.

On to `CC(NC(=O)c1nn(-c2ccccc2Cl)c(-c2ccc(Br)cc2)c1Cn1cncn1)c1ccc(Cl)cc1Cl` (centres undefined), for which the IC50 was 2420 nM at Cannabinoid receptor 2 and 2.2 nM at Cannabinoid receptor 1 [3]. The Ratio IC50 in experiment [1] came out at 1100.

Consider `Cc1cccc(N2CCN(C(=O)c3nn(-c4ccccc4Cl)c(-c4ccc(Br)cc4)c3Cn3cncn3)CC2)c1C`, for which the IC50 stood at 547 nM on Cannabinoid receptor 2 and 2.07 nM on Cannabinoid receptor 1 [3]. Besides, in experiment [1], the Ratio IC50 was 264.

Regarding `O=C(NC1CCCCC1)c1nn(-c2ccccc2Cl)c(-c2ccc(Br)cc2)c1Cn1cncn1`, the IC50 at Cannabinoid receptor 2 came to 4060 nM; at Cannabinoid receptor 1 [3] it was 1.6 nM. In addition, the Ratio IC50 in experiment [1] is 2540.

`O=C(NCC1CCCCC1)c1nn(-c2ccccc2Cl)c(-c2ccc(Cl)cc2)c1Cn1cncn1` displayed a concentration for half-maximal inhibition (IC50) at Cannabinoid receptor 1 [3] of 12.2 nM.

In turn, `CC(NC(=O)c1nn(-c2ccc(Cl)cc2Cl)c(-c2ccc(Br)cc2)c1Cn1cncn1)C(C)(C)C` (centres undefined) yielded an IC50 on Cannabinoid receptor 1 [3] of 4.1 nM.

`O=C(NC1(C(F)(F)F)CCC1)c1nn(-c2ccccc2Cl)c(-c2ccc(Cl)cc2)c1Cn1cncn1` gave a half-maximal inhibitory concentration (IC50) on Cannabinoid receptor 1 [3] of 5.14 nM.

For `O=C(c1nn(-c2ccccc2Cl)c(-c2ccc(Br)cc2)c1Cn1cncn1)N1CCN(c2cccc(Cl)c2)CC1`, the IC50 at Cannabinoid receptor 2 came out at 296 nM; on Cannabinoid receptor 1 [3], 2.28 nM. Moreover, the Ratio IC50 in experiment [1] was determined as 130.

`CC(NC(=O)c1nn(-c2ccc(Cl)cc2Cl)c(-c2ccc(Br)cc2)c1Cn1cncn1)c1ccc(Cl)cc1Cl` (centres undefined) gave a half-inhibitory concentration (IC50) on Cannabinoid receptor 1 [3] of 2.2 nM.

`O=C(NCC1CCCCC1)c1nn(-c2ccc(Cl)cc2Cl)c(-c2ccc(Br)cc2)c1Cn1cncn1` returned an IC50 on Cannabinoid receptor 1 [3] of 20.5 nM.

Turning to `O=C(c1nn(-c2ccc(Cl)cc2Cl)c(-c2ccc(Br)cc2)c1Cn1cncn1)N1CCN(c2ncccn2)CC1`, the IC50 at Cannabinoid receptor 1 [3] is 27.7 nM.

At Cannabinoid receptor 1 [3], `CC(C)(NC(=O)c1nn(-c2ccccc2Cl)c(-c2ccc(Cl)cc2)c1Cn1cncn1)c1ccc(Cl)cc1` returned a half-inhibitory concentration (IC50) of 7.7 nM.

`CCN1CCN(C(=O)c2nn(-c3ccccc3Cl)c(-c3ccc(Br)cc3)c2Cn2cncn2)CC1` yielded an IC50 at Cannabinoid receptor 1 [3] of 303 nM.

`O=C(NC1(C(F)(F)F)CCC1)c1nn(-c2ccc(Cl)cc2Cl)c(-c2ccc(Cl)cc2)c1Cn1cncn1` showed a half-maximal inhibitory concentration (IC50) at Cannabinoid receptor 1 [3] of 4.67 nM.

For the compound `O=C(NC1(C(F)(F)F)CCC1)c1nn(-c2ccc(Cl)cc2Cl)c(-c2ccc(Br)cc2)c1Cn1cncn1`, the half-inhibitory concentration (IC50) on Cannabinoid receptor 1 [3] was found to be 3.87 nM.

On Cannabinoid receptor 1 [3], `O=C(NCc1ccccc1)c1nn(-c2ccc(Cl)cc2Cl)c(-c2ccc(Cl)cc2)c1Cn1cncn1` returned an IC50 of 19.2 nM.

Take `O=C(NN1CCCCC1)c1nn(-c2ccc(Cl)cc2Cl)c(-c2ccc(Br)cc2)c1Cn1cncn1`: the IC50 at Cannabinoid receptor 1 [3] is 5.11 nM.

Consider `C[C@H]1CC[C@H](NC(=O)c2nn(-c3ccc(Cl)cc3Cl)c(-c3ccc(Cl)cc3)c2Cn2cncn2)CC1`, for which the half-inhibitory concentration (IC50) at Cannabinoid receptor 1 [3] stood at 14.2 nM.

`O=C(NNC(=O)C1(c2ccc(Cl)cc2)CC1)c1nn(-c2ccc(Cl)cc2Cl)c(-c2ccc(Cl)cc2)c1Cn1cncn1` had an IC50 at Cannabinoid receptor 1 [3] of 44.5 nM.
